{"source": "paper PMC3867294", "about": "(Biochemical and biophysical research communications, 2013)", "key": {"[1]": {"tested_on": "LPS-mediated inflammation in rats", "assay_type": "in vivo", "conditions": "n=3 rats/group"}, "[2]": {"tested_on": "LPS-mediated inflammation in rats", "experiment": "Protocol 1: plasma cytokines", "assay_type": "in vivo, Sprague-Dawley rats"}, "[3]": {"tested_on": "liver inflammation in endotoxemic rats", "experiment": "Liver histology", "assay_type": "in vivo, Sprague-Dawley rats", "conditions": "2.5 mg/kg mR18L i.p. without LPS; H&E sections; n=3", "method_in_brief": "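Male Sprague-Dawley rats received test compound 2.5 mg/kg i.p., with or without LPS 5 mg/kg i.p. one minute before, and were killed at 2 h. Liver was formalin-fixed, paraffin-embedded, cut at 5 μm and H&E-stained. A blinded pathologist scored it subjectively. Segmented neutrophils were counted at x40, 30 fields from 10 random portal areas. n=3 control, n=4 LPS groups.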"}, "[4]": {"tested_on": "iNOS (NOS2) in rat liver", "experiment": "iNOS expression in liver tissue by immunoblotting", "assay_type": "in vivo, Sprague-Dawley rats", "conditions": "2.5 mg/kg mR18L with 5 mg/kg LPS; 2h post LPS; immunoblot, n=6 in LPS groups; P<0.05 vs LPS alone"}, "[5]": {"tested_on": "endotoxin activity of LPS", "experiment": "Endotoxin activity in rat plasma by LAL assay, protocol 1", "assay_type": "in vivo, Sprague-Dawley rats", "conditions": "2h post 5 mg/kg LPS and 2.5 mg/kg mR18L, n=5-7/group, P<0.05 vs LPS alone", "method_in_brief": "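Adult male Sprague-Dawley rats (322±8 g) got E. coli 026:B6 LPS at 5 mg/kg i.p. and, one minute later, test compound at 2.5 mg/kg i.p. at a different site. Rats were killed at 2 h and the plasma was frozen. Endotoxin activity was read by kinetic-colorimetric LAL assay, n=5–7/group. Groups were compared by one-way ANOVA with Bonferroni, mean±SEM.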"}, "[6]": {"tested_on": "LPS-mediated inflammation in rats", "experiment": "Protocol 2: mR18L one hour post LPS, rat plasma at 6h post LPS", "assay_type": "in vivo, Sprague-Dawley rats", "conditions": "2.5 mg/kg mR18L one hour post 5 mg/kg LPS", "method_in_brief": "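Rats got LPS (E. coli 026:B6, 5 mg/kg i.p.), then test compound 2.5 mg/kg one hour later; n=5/group. Plasma was taken at baseline and 6 h. Measures: cholesterol and triglycerides by kit; IL-6 and IL-10 by ELISA; endotoxin by kinetic LAL. PON1 was read as paraoxon-driven 4-nitrophenol release at 405 nm. Tests: paired t-test vs baseline, unpaired vs LPS.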"}, "[7]": {"tested_on": "atherosclerosis and plasma cholesterol in mouse models", "conditions": "oral and intravenous administration; cited from earlier work"}, "[8]": {"conditions": "cited from earlier work"}, "[9]": {"tested_on": "hepatocytes", "conditions": "in-vitro; cited from earlier work"}, "[10]": {"conditions": "2.5 mg/kg mR18L i.p. one minute post 5 mg/kg LPS, 2h post LPS, n=5-7 rats/group"}}, "data": [{"substance": "Ac-GFRRFLGSWARIYRAFVG-NH2 [mR18L, Ac-G-F-R-R-F-L-G-S-W-A-R-I-Y-R-A-F-V-G-NH2]", "values": [{"measurement": "tolerance to mR18L", "setting": "[1]; 1, 2.5 and 5 mg/kg mR18L i.p. one minute post 5 mg/kg LPS i.p.", "result": "All rats demonstrated tolerance"}, {"measurement": "LPS-mediated plasma elevation of TNF-α", "setting": "[1]; starting at the lowest tested dose of 1 mg/kg mR18L i.p., 5 mg/kg LPS", "result": "significantly reduced"}, {"measurement": "LPS-mediated elevation of plasma IL-6", "setting": "[2]; [10]", "result": "significantly reduced"}, {"measurement": "LPS-mediated elevation of plasma TNF-α", "setting": "[2]; [10]", "result": "significantly reduced"}, {"measurement": "plasma anti-inflammatory cytokine IL-10", "setting": "[2]; [10]", "result": "without significantly reducing"}, {"measurement": "normal levels of TNF-α, IL-6 and IL-10 in rat plasma, mR18L administered alone", "setting": "[2]; 2.5 mg/kg mR18L i.p. without LPS, 2h, n=5 rats/control group", "result": "no effects"}, {"measurement": "liver morphology and histology, mR18L alone", "setting": "[3]", "result": "normal morphological and histological features without signs of inflammation or tissue damage"}, {"measurement": "LPS-mediated iNOS elevation in liver", "setting": "[4]", "result": "reduced"}, {"measurement": "endotoxin activity in plasma of LPS-treated rats", "setting": "[5]", "result": "significantly reduced"}, {"measurement": "increase of plasma PON1 activity in LPS-treated rats", "setting": "[6]; n=5, P<0.05 vs baseline", "result": 15, "unit": "%"}, {"measurement": "LPS-mediated elevation of plasma triglyceride", "setting": "[6]; n=5 rats/group", "result": "reduced"}, {"measurement": "plasma cholesterol", "setting": "[6]; n=5 rats/group", "result": "not affecting"}, {"measurement": "reduction of plasma levels of IL-6", "setting": "[6]; n=5 rats/group, vs LPS", "result": 57, "unit": "%"}, {"measurement": "reduction of plasma levels of IL-10", "setting": "[6]; n=5 rats/group, vs LPS", "result": 38, "unit": "%"}, {"measurement": "increase of IL-10 to IL-6 ratio", "setting": "[6]; not shown", "result": 24, "unit": "%"}, {"measurement": "reduction of plasma endotoxin activity", "setting": "[6]; LAL assay, n=5 rats/group, vs LPS", "result": 30, "unit": "%"}, {"measurement": "atherosclerotic lesion formation", "setting": "[7]", "result": "inhibited"}, {"measurement": "plasma cholesterol levels, mainly VLDL", "setting": "[7]", "result": "decreased"}, {"measurement": "lytic properties relative to 18L", "setting": "[8]", "result": "substantially reduced lytic properties"}, {"measurement": "uptake of atherogenic lipoproteins by hepatocytes", "setting": "[9]", "result": "able to enhance uptake"}]}]}
